A word on the IC50: it is the concentration at which inhibition is half-maximal. The AUC is the area under the concentration-time curve, a measure of exposure. What is called half-life is the time in which the quantity being followed falls by half. The Cmax is the highest concentration seen after dosing. A word on the inhibition: it is how much of the control response was suppressed. Broadly, the Tmax is the time at which the peak concentration occurs. As usually defined, the CL/F is clearance divided by bioavailability, as obtained after extravascular dosing. One may read the AUC(0-inf) as the area under the concentration-time curve extrapolated to infinity.

The values below come from ChEMBL document CHEMBL4840327, “Identification and structure-activity relationship exploration of uracil-based benzoic acid and ester derivatives as novel dipeptidyl Peptidase-4 inhibitors for the treatment of type 2 diabetes mellitus” (Eur J Med Chem, 2021).

One series deals with Dipeptidyl peptidase 4 (Homo sapiens, UniProt P27487). The series can be described thus: Inhibition of human recombinant DPP4 using Gly-Pro-AMC as substrate preincubated for 15 mins followed by substrate addition and measured for 20 mins by fluorescence based microplate reader assay.
Series [1] in a line: Metabolic stability in Sprague-Dawley rat plasma assessed as parent compound remaining at 1 uM incubated for 120 mins by LC-MS/MS analysis. The class given is ADME, cell-free. The following applies: read-out: Stability. The procedure, abridged:
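SD rat plasma incubated with compound for 120 min. Supernatant analysed by LC-MS/MS; remaining % = (C120/C0) × 100. Values come from two independent experiments.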

Series [2] can be described thus: Metabolic stability in ICR mouse liver microsomes assessed as parent compound remaining at 0.1 uM incubated for 60 mins in presence of NADPH by LC-MS/MS analysis. The format is ADME, Microsome. The settings on record: read-out: Stability. A digest of the protocol: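 ICR mouse liver microsomes (1 mg/mL) in 100 mM Tris pH 7.4 with 10 mM MgCl2, preincubated 5 min at 37 °C. Incubated 0–60 min at 37 °C with compound at 0.1 µM final. Quench with ice-cold methanol with 0.5% formic acid, centrifuge, LC-MS/MS. No-microsome controls run; all in duplicate.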
On the technique in general: Liver microsomes are a subcellular fraction often used to study metabolism.

The next series deals with Dipeptidyl peptidase 8 (Homo sapiens, UniProt Q6V1X1). Kind of series: Inhibition of human recombinant DPP8 using Gly-Pro-AMC as substrate preincubated for 15 mins followed by substrate addition and measured for 20 mins by fluorescence based microplate reader assay.
The nature of series [3]: AUC (0 to infinity) in Sprague-Dawley rat at 3 mg/kg, iv measured after 48 hrs by LC-MS/MS analysis. The class given is ADME, organism-based. Also on record: route intravenous, time 48 hrs, dose 3 mg/kg. The following applies: in vivo.
The target in a further series is Dipeptidyl peptidase 9 (Homo sapiens, UniProt Q86TI2). Kind of series: Inhibition of human recombinant DPP9 using Gly-Pro-AMC as substrate preincubated for 15 mins followed by substrate addition and measured for 20 mins by fluorescence based microplate reader assay.
Series [4] in a line: Half life in Sprague-Dawley rat at 3 mg/kg, iv measured after 48 hrs by LC-MS/MS analysis. The format is ADME, organism-based. The following applies: in vivo.
Series [5] is described as follows: Cytotoxicity against human L02 cells assessed as cell viability up to 100 uM measured after 48 hrs by MTT assay relative to control. The following applies: read-out: Activity. The class given is cell-based. A digest of the protocol: (§1)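 Log-phase hepatic LO2 cells seeded at 1 × 10^4 cells/well and exposed to compound or vehicle for 48 h. MTT (5 mg/mL in PBS) added for 4 h at 37 °C, 5% CO2; formazan dissolved in DMSO, absorbance read at 490 nm. Viability given as % of vehicle control; mean ± SD, n = 5.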
(Formazan colour is commonly taken as a measure of viable cells.)

The nature of series [6]: Cmax in Sprague-Dawley rat at 3 mg/kg, iv measured after 48 hrs by LC-MS/MS analysis. The class given is ADME, organism-based. Also on record: route intravenous, dose 3 mg/kg, time 48 hrs. The settings on record: in vivo.
The nature of series [7]: Clearance in Sprague-Dawley rat at 3 mg/kg, iv measured after 48 hrs by LC-MS/MS analysis. The class given is ADME, organism-based. The following applies: in vivo.
Series [8] concerns the target Dipeptidyl peptidase 4 (Rattus norvegicus) (UniProt P14740). Kind of series: In vivo inhibition of DPP4 in Sprague-Dawley rat plasma at 10 mg/kg, po via gavage using Gly-Pro-AMC as substrate measured after 24 hrs relative to control. The class given is functional, organism-based. The procedure, abridged: (§2)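 Male SD rats (n = 3/group), fasted overnight, gavaged with 10 mg/kg in distilled water or vehicle. Heparinized orbital blood taken at 0–48 h; plasma stored −20 °C. Plasma mixed with 125 µM Gly-Pro-AMC in 100 mM HEPES pH 7.5, 0.1 mg/mL BSA; AMC release followed 10 min at 37 °C (ex 360/em 460 nm). Rate expressed as % of vehicle-sample rate.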

Series [9] has as its system Mus musculus. Kind of series: Hypoglycemic activity in ICR mouse assessed as reduction in glucose secretion at 10 mg/kg, po via gavage administered as single dose pretreated with compound followed by glucose challenge measured after 120 mins relative to control. The format is functional. Also on record: scale not given: the % may be the effect or the level left. The following applies: 2 h. A digest of the protocol: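 Male ICR mice (6–7 weeks), overnight fasted, n = 8/group. Single gavage dose in water (vehicle: water). Tail-tip blood glucose by glucometer. Oral glucose 3 g/kg given 60 min after treatment (t = 0), and readings taken up to 120 min.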

The test system of series [10] is Mus musculus. The series can be described thus: Hypoglycemic activity in overnight fasted C57BL/6 db/db mouse reduction in blood glucose AUC (0 to 120 mins) at 10 mg/kg, po pretreated with compound for 30 mins followed by oral glucose challenge and measured up to 120 mins by glucometer relative to control. The format is functional. Also on record: scale not given: the % may be the effect or the level left. The settings on record: time min <=150. The procedure, abridged: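 Male C57BL/6 db/db mice (6–8 weeks, 22 ± 2 g), overnight fasted, n = 6 per group. Oral dosing in water (vehicle: water), then oral glucose 2 g/kg 30 min later. Tail-bleed glucose by glucometer predose and at 0, 15, 30, 60 and 120 min after the load.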

In series [11] the test system is Mus musculus. Kind of series: Antidiabetic activity in C57BL/6 db/db mouse assessed as reduction in blood glucose AUC (0 to 120 mins) at 10 mg/kg, po administered once daily for 4 weeks followed by 12 hrs fasting and subsequent glucose challenge and measured up to 120 mins by glucometer relative to control. The class given is functional. Also on record: scale not given: the % may be the effect or the level left. A digest of the protocol:
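Male db/db mice (10 weeks old), grouped by nonfasting and 12 h fasting glucose and body weight, n = 8 per group, lean littermates as lean control. Oral dosing in water once daily for 4 weeks. Then 12 h fast, oral glucose 1.5 g/kg, glucometer readings at 0, 15, 30, 60 and 120 min.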

The nature of series [12]: Cytotoxicity against human L02 cells assessed as cell viability at 20 uM measured after 48 hrs by MTT assay relative to control. The following applies: read-out: Activity. The class given is cell-based. The procedure, abridged:
as §1

Series [13] is described as follows: Half life in Sprague-Dawley rat at 10 mg/kg, po measured after 48 hrs by LC-MS/MS analysis. The format is ADME, organism-based. The following applies: in vivo.
A short description of series [14]: Tmax in Sprague-Dawley rat at 10 mg/kg, po measured after 48 hrs by LC-MS/MS analysis. The format is ADME, organism-based. The following applies: in vivo.
In series [15] the target is Dipeptidyl peptidase 4 (Rattus norvegicus) (UniProt P14740). Kind of series: In vivo inhibition of DPP4 in Sprague-Dawley rat plasma at 10 mg/kg, po via gavage using Gly-Pro-AMC as substrate measured after 30 mins relative to control. The format is functional, organism-based. A digest of the protocol:
as §2

The nature of series [16]: Cmax in Sprague-Dawley rat at 10 mg/kg, po measured after 48 hrs by LC-MS/MS analysis. The class given is ADME, organism-based. The following applies: in vivo. Also on record: route oral, dose 10 mg/kg, time 48 hrs.
Series [17] in a line: Clearance in Sprague-Dawley rat at 10 mg/kg, po measured after 48 hrs by LC-MS/MS analysis. The class given is ADME, organism-based. The settings on record: in vivo.
The nature of series [18]: AUC (0 to infinity) in Sprague-Dawley rat at 10 mg/kg, po measured after 48 hrs by LC-MS/MS analysis. The following applies: in vivo. Also on record: route oral, dose 10 mg/kg, time 48 hrs. The format is ADME, organism-based.
Series [19] has as its target Dipeptidyl peptidase 4 (Rattus norvegicus) (UniProt P14740). Kind of series: In vivo inhibition of DPP4 in Sprague-Dawley rat plasma at 10 mg/kg, po via gavage using Gly-Pro-AMC as substrate measured after 12 hrs relative to control. The format is functional, organism-based. The procedure, abridged:
as §2

Bounds are passed on as bounds.

Dipeptidyl peptidase 4 (Rattus norvegicus), sequence (P14740 whole entry, looked up): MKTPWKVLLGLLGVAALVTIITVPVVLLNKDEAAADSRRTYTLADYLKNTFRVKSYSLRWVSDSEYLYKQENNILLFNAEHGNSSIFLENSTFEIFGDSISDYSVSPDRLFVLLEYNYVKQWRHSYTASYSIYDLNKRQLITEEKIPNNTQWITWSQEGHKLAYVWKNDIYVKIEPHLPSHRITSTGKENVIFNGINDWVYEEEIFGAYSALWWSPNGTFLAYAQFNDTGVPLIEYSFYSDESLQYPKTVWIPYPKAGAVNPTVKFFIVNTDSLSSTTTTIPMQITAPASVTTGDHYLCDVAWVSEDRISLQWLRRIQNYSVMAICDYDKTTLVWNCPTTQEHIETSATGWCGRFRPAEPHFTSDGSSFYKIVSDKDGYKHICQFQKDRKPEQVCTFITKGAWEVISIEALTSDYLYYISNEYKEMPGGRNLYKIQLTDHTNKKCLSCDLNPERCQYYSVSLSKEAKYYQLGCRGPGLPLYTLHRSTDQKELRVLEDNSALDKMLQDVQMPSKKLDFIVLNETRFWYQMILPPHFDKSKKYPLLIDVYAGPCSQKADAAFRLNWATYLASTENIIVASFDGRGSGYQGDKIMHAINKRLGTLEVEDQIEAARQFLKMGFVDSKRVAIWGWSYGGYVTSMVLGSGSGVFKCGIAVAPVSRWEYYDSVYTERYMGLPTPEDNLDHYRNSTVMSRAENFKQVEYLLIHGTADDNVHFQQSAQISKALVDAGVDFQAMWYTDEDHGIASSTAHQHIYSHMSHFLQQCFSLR
Dipeptidyl peptidase 9, sequence (Q86TI2 whole entry): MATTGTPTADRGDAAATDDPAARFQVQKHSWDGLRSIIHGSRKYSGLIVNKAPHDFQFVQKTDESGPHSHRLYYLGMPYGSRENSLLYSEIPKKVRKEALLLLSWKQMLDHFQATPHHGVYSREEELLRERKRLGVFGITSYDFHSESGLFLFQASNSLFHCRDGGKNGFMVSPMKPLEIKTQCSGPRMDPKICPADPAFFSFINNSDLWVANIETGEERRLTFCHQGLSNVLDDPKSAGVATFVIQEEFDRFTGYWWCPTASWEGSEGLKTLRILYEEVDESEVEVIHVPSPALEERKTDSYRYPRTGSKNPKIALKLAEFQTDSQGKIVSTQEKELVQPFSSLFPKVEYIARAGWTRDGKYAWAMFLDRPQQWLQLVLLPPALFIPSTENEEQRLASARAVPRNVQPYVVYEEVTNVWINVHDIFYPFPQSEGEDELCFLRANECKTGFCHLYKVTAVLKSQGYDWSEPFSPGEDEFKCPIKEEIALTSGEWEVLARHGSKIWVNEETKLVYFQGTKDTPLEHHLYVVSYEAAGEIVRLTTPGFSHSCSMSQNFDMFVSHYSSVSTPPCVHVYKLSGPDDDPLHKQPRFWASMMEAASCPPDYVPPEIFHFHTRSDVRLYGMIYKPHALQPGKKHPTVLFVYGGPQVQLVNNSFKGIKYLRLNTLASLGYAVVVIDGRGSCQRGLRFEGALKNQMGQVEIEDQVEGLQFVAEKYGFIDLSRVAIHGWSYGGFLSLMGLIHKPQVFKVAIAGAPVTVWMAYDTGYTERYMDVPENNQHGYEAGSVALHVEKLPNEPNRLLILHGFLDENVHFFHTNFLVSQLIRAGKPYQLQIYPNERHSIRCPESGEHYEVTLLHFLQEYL
Dipeptidyl peptidase 8, sequence (Q6V1X1 whole entry): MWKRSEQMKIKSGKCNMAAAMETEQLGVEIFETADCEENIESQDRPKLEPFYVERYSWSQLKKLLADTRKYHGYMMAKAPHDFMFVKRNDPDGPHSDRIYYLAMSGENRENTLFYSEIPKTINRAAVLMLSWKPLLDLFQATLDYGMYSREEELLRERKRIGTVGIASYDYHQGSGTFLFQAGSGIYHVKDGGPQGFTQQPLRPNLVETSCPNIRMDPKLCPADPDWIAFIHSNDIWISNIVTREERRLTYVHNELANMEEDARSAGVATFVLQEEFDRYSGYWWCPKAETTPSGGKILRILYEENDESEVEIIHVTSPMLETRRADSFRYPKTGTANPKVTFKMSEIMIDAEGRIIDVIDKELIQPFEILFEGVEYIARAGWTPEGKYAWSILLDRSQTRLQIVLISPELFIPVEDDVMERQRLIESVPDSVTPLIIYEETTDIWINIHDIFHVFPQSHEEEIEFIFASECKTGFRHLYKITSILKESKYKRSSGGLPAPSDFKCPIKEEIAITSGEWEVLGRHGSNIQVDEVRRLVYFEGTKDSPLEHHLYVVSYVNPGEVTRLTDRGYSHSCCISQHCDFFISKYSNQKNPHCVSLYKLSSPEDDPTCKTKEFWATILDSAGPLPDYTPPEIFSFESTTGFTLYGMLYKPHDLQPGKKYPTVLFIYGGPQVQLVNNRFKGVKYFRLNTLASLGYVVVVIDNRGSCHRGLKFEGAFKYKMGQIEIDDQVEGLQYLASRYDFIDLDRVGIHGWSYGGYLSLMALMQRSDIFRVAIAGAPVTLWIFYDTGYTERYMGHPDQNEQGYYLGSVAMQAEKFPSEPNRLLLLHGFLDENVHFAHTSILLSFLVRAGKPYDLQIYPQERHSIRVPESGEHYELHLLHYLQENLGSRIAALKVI
Dipeptidyl peptidase 4, sequence (P27487 whole entry): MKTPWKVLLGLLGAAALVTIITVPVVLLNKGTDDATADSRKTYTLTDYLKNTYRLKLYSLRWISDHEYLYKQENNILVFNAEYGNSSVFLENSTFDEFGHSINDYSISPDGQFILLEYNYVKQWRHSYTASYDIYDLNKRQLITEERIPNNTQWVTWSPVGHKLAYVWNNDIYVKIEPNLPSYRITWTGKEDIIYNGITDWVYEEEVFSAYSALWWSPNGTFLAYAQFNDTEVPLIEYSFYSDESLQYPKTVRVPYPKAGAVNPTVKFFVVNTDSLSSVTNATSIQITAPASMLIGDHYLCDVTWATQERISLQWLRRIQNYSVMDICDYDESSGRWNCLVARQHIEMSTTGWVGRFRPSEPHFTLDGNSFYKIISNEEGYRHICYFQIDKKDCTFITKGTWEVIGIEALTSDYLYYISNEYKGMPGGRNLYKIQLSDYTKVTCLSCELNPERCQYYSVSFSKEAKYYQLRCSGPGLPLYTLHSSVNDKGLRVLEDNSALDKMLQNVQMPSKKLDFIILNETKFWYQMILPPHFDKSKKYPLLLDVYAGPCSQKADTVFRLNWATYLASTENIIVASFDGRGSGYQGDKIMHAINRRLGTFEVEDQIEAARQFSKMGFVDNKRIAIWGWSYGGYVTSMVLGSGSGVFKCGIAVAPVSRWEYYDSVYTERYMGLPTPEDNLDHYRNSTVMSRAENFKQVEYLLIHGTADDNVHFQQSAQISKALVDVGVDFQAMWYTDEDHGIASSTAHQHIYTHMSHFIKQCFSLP

In the case of `CC#CCn1c(N2CCC[C@@H](N)C2)cc(=O)n(Cc2cccc(C(=O)O)c2Br)c1=O`, the IC50 on Dipeptidyl peptidase 4 was > 1 µM.
Turning to `CC#CCn1c(N2CCC[C@@H](N)C2)cc(=O)n(Cc2cccc(C(=O)O)c2F)c1=O`, the concentration for half-maximal inhibition (IC50) at Dipeptidyl peptidase 4 is > 1 µM.
In the case of `CC#CCn1c(N2CCC[C@@H](N)C2)cc(=O)n(Cc2cc(C(=O)O)ccc2Cl)c1=O`, in series [1], the remaining at 2 h, 1 µM was 103%. In addition, the remaining at 1 h, 0.1 µM in [2] was 106%. Also, the half-maximal inhibitory concentration (IC50) at Dipeptidyl peptidase 8 and on Dipeptidyl peptidase 9 was > 100 µM each time. The same compound returned an AUC in series [3] of 8.27225 µg·h/mL. The half-life in [4] was 54.6 min. For the same compound, the viability at 48 h in series [5] was > 95%. The peak concentration (Cmax) in series [6] was found to be 25.7 µg/mL. Besides, the CL in [7] is 3.89 L/h/kg.
For the compound `CC#CCn1c(N2CCC[C@@H](N)C2)cc(=O)n(Cc2cc(Br)cc(C(=O)OC)c2)c1=O`, the half-maximal inhibitory concentration (IC50) at Dipeptidyl peptidase 8 and at Dipeptidyl peptidase 9 was > 100 µM in each case.
Consider `Cn1c(=O)cc(N2CCC[C@@H](N)C2)n(Cc2ccccc2C#N)c1=O` [ALOGLIPTIN], for which, in [8], the inhibition amounted to 45%. In addition, the results for the Activity with Mus musculus [9], in the series with Mus musculus [10] and in the series on Mus musculus [11] were 12.4%, 40.1% and 16.7%, respectively.
Turning to `CC#CCn1c(N2CCC[C@@H](N)C2)cc(=O)n(Cc2cc(Br)cc(C(=O)O)c2)c1=O`, the IC50 at Dipeptidyl peptidase 8 and at Dipeptidyl peptidase 9 was > 100 µM throughout.
As to `COc1cccc2c1C(=O)c1c(O)c3c(c(O)c1C2=O)C[C@@](O)(C(=O)CO)C[C@@H]3O[C@H]1C[C@H](N)[C@H](O)[C@H](C)O1` [DOXORUBICIN], the viability at 48 h, 20 µM in [12] was 25%.
With `CC#CCn1c(N2CCC[C@@H](N)C2)cc(=O)n(Cc2cc(C(=O)OC)ccc2Cl)c1=O`, the remaining at 2 h, 1 µM in series [1] amounted to 64.1%. Moreover, the remaining at 1 h, 0.1 µM in [2] is 34.4%. In [13], this compound had a half-life of 146 min. For the same compound, the concentration for half-maximal inhibition (IC50) at Dipeptidyl peptidase 8 and on Dipeptidyl peptidase 9 was > 100 µM throughout. Also, the time of peak concentration (Tmax) in series [14] is 22.8 min. Besides, the values for the inhibition in series [15] and in [19] were 90% and > 70%, respectively. For the same compound, in series [16], the highest level (Cmax) was 3.19 µg/mL. Also, the CL/F in series [17] is 0.55 L/h/kg. Also, in series [5], the viability at 48 h is > 95%. This compound came in with an AUC(0-inf) in series [18] of 26.8 µg·h/mL.
With `CC#CCn1c(N2CCC[C@@H](N)C2)cc(=O)n(Cc2cccc(C(=O)OC)c2Br)c1=O`, the IC50 on Dipeptidyl peptidase 8 and on Dipeptidyl peptidase 9 was > 100 µM each time.
As to `CC#CCn1c(N2CCC[C@@H](N)C2)cc(=O)n(Cc2cccc(C(=O)OC)c2F)c1=O`, the half-inhibitory concentration (IC50) at Dipeptidyl peptidase 8 and on Dipeptidyl peptidase 9 was > 100 µM in each case.
